Assay [1] addresses cAMP and cAMP-inhibited cGMP 3',5'-cyclic phosphodiesterase 10A (Homo sapiens, UniProt Q9Y233). The assay can be described thus: Inhibition of human recombinant PDE10A catalytic domain pre-incubated for 5 mins before [3H]cAMP substrate addition and measured 20 mins post substrate addition by scintillation proximity assay. For orientation: Scintillation proximity formats need no separation of bound from free tracer.

The target of assay [2] is cGMP-inhibited 3',5'-cyclic phosphodiesterase 3A (Homo sapiens, UniProt Q14432). The assay can be described thus: Inhibition of human recombinant PDE3A pre-incubated for 5 mins before [3H]cAMP substrate addition and measured 20 mins post substrate addition by scintillation proximity assay. In outline:
(§1)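 Scintillation proximity assay on a fixed amount of recombinant human PDE enzyme, run across varying inhibitor concentrations. The tritiated cyclic nucleotide substrate was used at 1/3 of Km. Background was subtracted, counts were plotted against inhibitor concentration, and IC50 was fitted by non-linear regression. Values are mean ± SD from at least three experiments.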

Assay [3] has as its target cGMP-inhibited 3',5'-cyclic phosphodiesterase 3B (Homo sapiens, UniProt Q13370). The assay can be described thus: Inhibition of human recombinant PDE3B pre-incubated for 5 mins before [3H]cAMP substrate addition and measured 20 mins post substrate addition by scintillation proximity assay. The gist of the method: as §1
In assay [4] the target is 3',5'-cyclic-AMP phosphodiesterase 4A (Homo sapiens, UniProt P27815). In words: Inhibition of human recombinant PDE4A pre-incubated for 5 mins before [3H]cAMP substrate addition and measured 20 mins post substrate addition by scintillation proximity assay. In outline: as §1
Assay [5] concerns the target 3',5'-cyclic-AMP phosphodiesterase 4B (Homo sapiens, UniProt Q07343). In words: Inhibition of human recombinant PDE4B pre-incubated for 5 mins before [3H]cAMP substrate addition and measured 20 mins post substrate addition by scintillation proximity assay. The gist of the method: as §1

Our source for the IC50 values is ChEMBL document CHEMBL3392961, “Synthesis and in vitro characterization of cinnoline and benzimidazole analogues as phosphodiesterase 10A inhibitors” (Bioorg Med Chem Lett, 2015).

SMILES strings stand for the structures. Where only a bound is given, the exact number is not on record here.

Sequence of 3',5'-cyclic-AMP phosphodiesterase 4B (Q07343 whole entry): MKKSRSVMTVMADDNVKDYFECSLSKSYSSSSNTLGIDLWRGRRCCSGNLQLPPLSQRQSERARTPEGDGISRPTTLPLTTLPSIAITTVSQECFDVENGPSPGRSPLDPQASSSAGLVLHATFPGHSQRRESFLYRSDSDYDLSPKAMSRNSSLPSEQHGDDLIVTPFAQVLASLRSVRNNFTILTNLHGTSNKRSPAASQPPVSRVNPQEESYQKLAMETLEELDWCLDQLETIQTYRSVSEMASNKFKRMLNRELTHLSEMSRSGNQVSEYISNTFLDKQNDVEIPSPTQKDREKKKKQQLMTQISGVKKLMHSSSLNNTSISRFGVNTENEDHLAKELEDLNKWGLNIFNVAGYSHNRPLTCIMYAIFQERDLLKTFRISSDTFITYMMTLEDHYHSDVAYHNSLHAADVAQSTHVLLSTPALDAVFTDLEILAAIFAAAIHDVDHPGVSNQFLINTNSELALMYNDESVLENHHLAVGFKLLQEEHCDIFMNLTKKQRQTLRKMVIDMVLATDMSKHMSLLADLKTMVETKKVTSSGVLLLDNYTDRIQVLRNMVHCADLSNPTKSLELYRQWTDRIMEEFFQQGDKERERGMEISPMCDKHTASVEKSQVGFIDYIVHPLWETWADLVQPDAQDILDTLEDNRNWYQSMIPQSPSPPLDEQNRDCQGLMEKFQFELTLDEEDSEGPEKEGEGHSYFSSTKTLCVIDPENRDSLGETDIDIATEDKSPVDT
Sequence of 3',5'-cyclic-AMP phosphodiesterase 4A (P27815 whole entry): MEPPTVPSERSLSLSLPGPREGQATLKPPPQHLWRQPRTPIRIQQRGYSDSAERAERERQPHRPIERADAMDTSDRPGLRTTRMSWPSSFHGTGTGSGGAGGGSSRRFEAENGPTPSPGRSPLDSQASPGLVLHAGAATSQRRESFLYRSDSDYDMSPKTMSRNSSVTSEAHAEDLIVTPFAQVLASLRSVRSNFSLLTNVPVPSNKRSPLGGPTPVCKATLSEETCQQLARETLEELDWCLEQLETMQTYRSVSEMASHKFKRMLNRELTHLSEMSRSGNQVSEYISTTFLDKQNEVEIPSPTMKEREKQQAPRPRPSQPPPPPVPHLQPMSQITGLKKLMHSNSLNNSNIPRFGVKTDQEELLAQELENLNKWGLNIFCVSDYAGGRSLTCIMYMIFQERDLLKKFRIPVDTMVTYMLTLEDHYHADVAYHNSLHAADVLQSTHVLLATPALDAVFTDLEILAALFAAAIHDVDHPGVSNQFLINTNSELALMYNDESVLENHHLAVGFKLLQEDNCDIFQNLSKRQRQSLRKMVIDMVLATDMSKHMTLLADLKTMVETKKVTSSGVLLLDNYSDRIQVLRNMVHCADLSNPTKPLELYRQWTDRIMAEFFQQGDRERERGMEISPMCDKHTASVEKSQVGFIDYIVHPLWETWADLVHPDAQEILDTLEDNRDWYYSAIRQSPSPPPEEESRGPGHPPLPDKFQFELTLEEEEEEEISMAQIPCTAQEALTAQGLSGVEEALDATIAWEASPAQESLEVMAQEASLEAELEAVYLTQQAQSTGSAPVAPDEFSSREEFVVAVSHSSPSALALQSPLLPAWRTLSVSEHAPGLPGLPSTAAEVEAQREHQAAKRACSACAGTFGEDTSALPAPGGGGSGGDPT
Sequence of cGMP-inhibited 3',5'-cyclic phosphodiesterase 3A (Q14432 whole entry): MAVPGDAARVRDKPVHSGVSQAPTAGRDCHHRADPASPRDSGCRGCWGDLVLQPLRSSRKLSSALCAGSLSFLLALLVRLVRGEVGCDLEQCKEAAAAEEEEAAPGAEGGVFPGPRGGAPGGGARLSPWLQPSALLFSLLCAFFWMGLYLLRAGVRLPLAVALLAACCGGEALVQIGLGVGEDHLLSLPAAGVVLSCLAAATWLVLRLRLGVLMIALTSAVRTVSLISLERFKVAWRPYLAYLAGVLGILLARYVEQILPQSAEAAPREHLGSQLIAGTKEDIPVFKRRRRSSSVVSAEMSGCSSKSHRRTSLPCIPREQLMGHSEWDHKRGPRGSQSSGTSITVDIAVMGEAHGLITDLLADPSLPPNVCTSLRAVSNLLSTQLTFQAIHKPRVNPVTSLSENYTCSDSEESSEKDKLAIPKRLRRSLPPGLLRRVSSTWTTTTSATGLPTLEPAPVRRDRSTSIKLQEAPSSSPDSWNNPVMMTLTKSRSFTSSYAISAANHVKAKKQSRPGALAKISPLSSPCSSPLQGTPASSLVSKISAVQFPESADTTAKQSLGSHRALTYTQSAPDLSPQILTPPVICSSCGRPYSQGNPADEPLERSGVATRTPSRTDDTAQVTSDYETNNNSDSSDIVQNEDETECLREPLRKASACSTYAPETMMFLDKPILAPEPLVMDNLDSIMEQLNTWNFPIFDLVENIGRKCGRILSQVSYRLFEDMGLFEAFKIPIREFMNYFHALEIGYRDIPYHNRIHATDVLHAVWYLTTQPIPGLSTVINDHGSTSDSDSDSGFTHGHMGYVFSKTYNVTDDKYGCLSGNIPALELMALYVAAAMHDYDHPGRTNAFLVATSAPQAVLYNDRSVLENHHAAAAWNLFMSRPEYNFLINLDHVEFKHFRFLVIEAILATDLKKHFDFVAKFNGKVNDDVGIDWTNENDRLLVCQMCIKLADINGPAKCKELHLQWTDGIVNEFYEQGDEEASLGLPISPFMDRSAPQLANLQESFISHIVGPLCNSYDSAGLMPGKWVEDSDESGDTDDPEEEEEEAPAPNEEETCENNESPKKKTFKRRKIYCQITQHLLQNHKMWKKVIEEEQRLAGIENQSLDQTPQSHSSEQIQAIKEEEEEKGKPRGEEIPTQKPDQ
Sequence of cAMP and cAMP-inhibited cGMP 3',5'-cyclic phosphodiesterase 10A (Q9Y233 whole entry, the tested form may be a part): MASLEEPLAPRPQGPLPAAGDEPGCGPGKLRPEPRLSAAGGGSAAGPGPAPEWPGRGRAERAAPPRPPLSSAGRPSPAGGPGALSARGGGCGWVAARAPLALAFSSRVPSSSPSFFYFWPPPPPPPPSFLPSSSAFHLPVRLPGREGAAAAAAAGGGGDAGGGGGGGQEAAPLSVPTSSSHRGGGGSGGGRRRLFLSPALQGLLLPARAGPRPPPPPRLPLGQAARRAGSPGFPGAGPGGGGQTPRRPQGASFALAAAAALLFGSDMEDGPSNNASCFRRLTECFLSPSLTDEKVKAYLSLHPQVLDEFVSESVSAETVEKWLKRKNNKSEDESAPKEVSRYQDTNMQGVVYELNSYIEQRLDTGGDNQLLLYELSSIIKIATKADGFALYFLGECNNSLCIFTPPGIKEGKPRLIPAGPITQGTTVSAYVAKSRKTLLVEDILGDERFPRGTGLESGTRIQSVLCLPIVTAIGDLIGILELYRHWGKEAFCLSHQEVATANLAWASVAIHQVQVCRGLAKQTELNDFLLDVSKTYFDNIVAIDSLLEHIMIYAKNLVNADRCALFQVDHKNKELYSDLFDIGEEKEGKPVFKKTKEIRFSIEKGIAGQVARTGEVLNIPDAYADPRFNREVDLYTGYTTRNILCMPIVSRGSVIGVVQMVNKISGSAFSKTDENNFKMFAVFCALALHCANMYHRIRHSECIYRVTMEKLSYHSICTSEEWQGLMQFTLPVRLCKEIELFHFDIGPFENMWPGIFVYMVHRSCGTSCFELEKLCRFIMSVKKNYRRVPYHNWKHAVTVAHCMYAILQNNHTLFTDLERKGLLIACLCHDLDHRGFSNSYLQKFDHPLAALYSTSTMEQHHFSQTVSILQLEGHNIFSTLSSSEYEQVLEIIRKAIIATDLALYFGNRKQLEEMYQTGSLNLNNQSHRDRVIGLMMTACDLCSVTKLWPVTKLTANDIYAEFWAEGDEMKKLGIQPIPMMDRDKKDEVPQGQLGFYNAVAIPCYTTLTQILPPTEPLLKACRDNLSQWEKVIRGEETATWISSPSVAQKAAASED
Sequence of cGMP-inhibited 3',5'-cyclic phosphodiesterase 3B (Q13370 whole entry): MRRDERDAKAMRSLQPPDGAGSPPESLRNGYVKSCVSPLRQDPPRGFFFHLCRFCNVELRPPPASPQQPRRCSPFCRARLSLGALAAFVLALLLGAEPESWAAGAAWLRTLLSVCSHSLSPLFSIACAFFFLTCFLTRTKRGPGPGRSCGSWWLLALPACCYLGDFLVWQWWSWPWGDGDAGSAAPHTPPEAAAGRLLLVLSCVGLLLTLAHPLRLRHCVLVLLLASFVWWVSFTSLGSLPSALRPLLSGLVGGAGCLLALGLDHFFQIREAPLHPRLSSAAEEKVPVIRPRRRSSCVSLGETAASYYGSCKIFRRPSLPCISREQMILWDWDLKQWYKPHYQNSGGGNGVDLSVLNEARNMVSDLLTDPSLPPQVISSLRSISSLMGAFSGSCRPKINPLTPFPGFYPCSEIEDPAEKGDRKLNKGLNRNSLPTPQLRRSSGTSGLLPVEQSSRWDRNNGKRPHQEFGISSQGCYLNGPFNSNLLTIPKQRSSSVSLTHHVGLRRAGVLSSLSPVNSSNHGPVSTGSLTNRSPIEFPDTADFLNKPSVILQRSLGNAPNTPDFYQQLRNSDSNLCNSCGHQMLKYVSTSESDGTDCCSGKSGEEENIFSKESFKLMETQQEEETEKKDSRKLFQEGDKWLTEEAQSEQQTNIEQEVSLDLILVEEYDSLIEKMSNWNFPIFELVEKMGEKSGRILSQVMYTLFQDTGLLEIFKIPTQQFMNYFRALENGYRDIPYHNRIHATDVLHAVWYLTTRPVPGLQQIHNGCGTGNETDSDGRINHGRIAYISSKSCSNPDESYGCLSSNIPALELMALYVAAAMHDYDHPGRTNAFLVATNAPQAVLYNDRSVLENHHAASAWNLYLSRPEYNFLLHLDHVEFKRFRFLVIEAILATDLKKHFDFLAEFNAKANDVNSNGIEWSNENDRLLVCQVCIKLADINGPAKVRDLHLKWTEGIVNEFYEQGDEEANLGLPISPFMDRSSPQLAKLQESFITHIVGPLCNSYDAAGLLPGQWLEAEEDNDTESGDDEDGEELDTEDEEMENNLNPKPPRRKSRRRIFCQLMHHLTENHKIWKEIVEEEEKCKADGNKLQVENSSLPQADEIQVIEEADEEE

As for `Cc1cc(-c2cnnc3ccccc23)cnc1N1CCC(O)(c2ccc(F)nc2)CC1`, the IC50 result in assay [1] is on record as “Not Active”.
In the case of `Cn1c(C(=O)c2ccc(Oc3ncccc3-c3cccnc3)cc2)nc2ccccc21`, the IC50 in assay [1] (read-out: IC50) was found to be 0.00373 µM; in assay [2] it was 167 µM; in assay [3] it was 234 µM; in assay [4] it was 40.3 µM; in assay [5], 25.9 µM.
`COc1cc2c(-c3ccc(N4CCC(C)(O)CC4)nc3)cnnc2cc1O`: in assay [1] (read-out: IC50), the IC50 came out at 10.8 µM.
In the case of `COc1cc2c(-c3cnc(N4CCC(O)(c5ccc(F)nc5)CC4)c(C)c3)cnnc2cc1OCCCF`, the IC50 in assay [1] (read-out: IC50) came to 0.0793 µM.
With `COc1cc2nncc(-c3cnc(N4CCC(O)(c5ccc(F)nc5)CC4)c(C)c3)c2cc1OC`, the half-maximal inhibitory concentration (IC50) in assay [1] (read-out: IC50) was found to be 0.00286 µM; in assay [2], 3.7 µM; in assay [3], 6.54 µM; in assay [4], 25.4 µM; in assay [5], 30.6 µM.
Regarding `COc1cc2c(-c3cnc(N4CCC(O)(c5ccc(F)nc5)CC4)c(C)c3)cnnc2cc1OCc1ccc2ccccc2n1`, the IC50 in assay [1] (read-out: IC50) came to 0.518 µM.
Still for that read-out and setting: with `COc1cc2nncc(-c3ccc(N4CCC(O)(c5cccnc5)CC4)nc3)c2cc1OC` the figure was 0.014 µM.
As for `CC(=O)N1CCC(C(=O)c2cccnc2Oc2ccc(C(=O)c3nc4ccccc4n3C)cc2)CC1`, the half-maximal inhibitory concentration (IC50) in assay [1] (read-out: IC50) is > 1.9 µM.
In the case of `COc1cc2nncc(-c3cnc(N4CCC(O)(c5cccnc5)CC4)c(Cl)c3)c2cc1OC`, the IC50 in assay [1] (read-out: IC50) worked out at 0.00552 µM.
`Cn1c(C(=O)c2ccc(Oc3ncccc3C(=O)c3ccccc3)cc2)nc2ccccc21`: in assay [1], the IC50 result was “Not Active”.
Turning to `COc1cc2c(-c3ccc(N4CCC(C)(O)CC4)nc3)cnnc2cc1OCc1ccccc1`, in assay [1] (read-out: IC50), the IC50 turned out to be 4.25 µM.
Turning to `COc1ccc(C(=O)c2cccnc2Oc2ccc(C(=O)c3nc4ccccc4n3C)cc2)cc1`, the IC50 result in assay [1] is “Not Active”.
For `COc1cc2nncc(-c3cnc(N4CCC(O)(c5cccnc5)CC4)c(C)c3)c2cc1OC`, the IC50 was 0.00152 µM in assay [1] (read-out: IC50); 3.07 µM in assay [2]; 4.11 µM in assay [3]; 7.83 µM in assay [4]; 8.73 µM in assay [5].
Consider `COc1cc2c(-c3ccc(N4CCC(O)(c5cccnc5)CC4)nc3)cnnc2cc1OCc1ccccc1`, for which the IC50 in assay [1] (read-out: IC50) was determined as 1.55 µM.
In the case of `Cn1c(C(=O)c2ccc(Oc3ncccc3-c3ccccc3)cc2)nc2ccccc21`, the IC50 in assay [1] (read-out: IC50) came out at 0.0186 µM.
For `COc1cc2c(-c3cnc(N4CCC(O)(c5ccc(F)nc5)CC4)c(C)c3)cnnc2cc1OCc1ccccc1`, the IC50 in assay [1] (read-out: IC50) was 0.35 µM.
`COc1ccc(-c2cccnc2Oc2ccc(C(=O)c3nc4ccccc4n3C)cc2)cc1`: in assay [1] (read-out: IC50), the IC50 is 0.008 µM.
Still for that read-out and setting: with `COc1cc2c(-c3ccc(N4CCC(O)(c5cccnc5)CC4)nc3)cnnc2cc1O` the figure was 6.62 µM; with `COc1cc2nncc(-c3cnc(N4CCC(O)(c5ccc(Cl)nc5)CC4)c(C)c3)c2cc1OC`, 0.0098 µM.
On to `Cc1cc(-c2cnnc3cc4c(cc23)OCO4)cnc1N1CCC(O)(c2ccc(F)nc2)CC1`, for which, in assay [1], the IC50 entry was “Not Active”.
Regarding `COc1cc2nncc(-c3ccc(N4CCC(C)(O)CC4)nc3)c2cc1OC`, the IC50 in assay [1] (read-out: IC50) was found to be 0.0184 µM.

The term IC50 denotes the concentration needed to halve the response being measured.
